# Measurements collected from several papers.
# Target: cGMP-dependent protein kinase 1 (PRKG1, Homo sapiens, UniProt Q13976)
# Sequence (Q13976 1-671, as in one of the studies): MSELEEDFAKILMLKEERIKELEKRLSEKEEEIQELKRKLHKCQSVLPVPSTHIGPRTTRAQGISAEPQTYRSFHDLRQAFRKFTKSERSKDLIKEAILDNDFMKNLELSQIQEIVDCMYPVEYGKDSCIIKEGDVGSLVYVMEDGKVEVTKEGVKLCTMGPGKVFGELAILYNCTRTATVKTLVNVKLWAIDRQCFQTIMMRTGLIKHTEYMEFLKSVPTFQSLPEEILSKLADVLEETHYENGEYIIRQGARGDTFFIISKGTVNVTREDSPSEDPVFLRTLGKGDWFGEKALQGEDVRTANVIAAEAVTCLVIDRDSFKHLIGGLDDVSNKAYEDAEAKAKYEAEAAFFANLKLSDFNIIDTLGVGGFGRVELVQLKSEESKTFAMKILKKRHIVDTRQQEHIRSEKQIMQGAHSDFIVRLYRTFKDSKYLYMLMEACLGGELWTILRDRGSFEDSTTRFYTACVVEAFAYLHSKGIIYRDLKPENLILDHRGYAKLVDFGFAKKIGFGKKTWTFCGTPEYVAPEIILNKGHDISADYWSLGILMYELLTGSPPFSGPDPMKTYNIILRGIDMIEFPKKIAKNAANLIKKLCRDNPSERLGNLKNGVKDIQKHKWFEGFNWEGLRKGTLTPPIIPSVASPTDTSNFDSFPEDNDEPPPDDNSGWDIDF
Compound,test,conditions,endpoint,value
Nc1ncc(-c2nc(N3CCOCC3)nc(N3CCOCC3)n2)c(C(F)F)n1,"binding, competition with immobilised ligand",10 µM,remaining binding,79%
CN1CCC(c2cc(-c3ccncc3)c(-c3ccc(F)cc3)[nH]2)CC1,"enzyme activity, inhibitor",10 µM,inhibition,9%
C#Cc1n[nH]c2c(-c3cn([C@@H](C)c4ccccn4)c(=O)[nH]c3=O)cc(F)cc12,"enzyme activity, inhibitor",0.1 µM,inhibition,0.5%
COc1ncccc1-c1cnn2ccc(N3CCN(C(=O)OC(C)C)CC3)nc12,"binding, competition with immobilised ligand",1 µM,remaining binding,100%
N#CC1(c2ccccn2)CCN(Cc2cc(C(=O)O)c(=O)n3ccccc23)CC1,"cell-free assay, competition with immobilised ligand",1 µM,remaining binding,98%
COc1cc(Nc2ncc(F)c(Nc3ccc4c(n3)NC(=O)C(C)(C)O4)n2)cc(OC)c1OC,binding,10 µM,inhibition,0%
Cn1cc(-c2cc(F)cc(N3CCn4c(cc5c4CCCC5)C3=O)c2CO)cc(Nc2ccc(N3CCN(C4COC4)CC3)cn2)c1=O,"enzyme activity, inhibitor",0.1 µM,inhibition,8%
Cn1cncc1[C@](O)(COc1ccc(C#N)cc1-c1ccc(OC(F)(F)F)cc1)c1ccc(C#N)cc1,"cell-free assay, competition with immobilised ligand",1 µM,remaining binding,91%
C#Cc1n[nH]c2c(-c3cn([C@@H](C)c4ccccc4)c(=O)[nH]c3=O)cc(F)cc12,"enzyme activity, inhibitor",0.1 µM,inhibition,5.1%
Cc1nn(C)cc1-c1nc2c(N3CCN(Cc4ccc(Cl)cc4)CC3)c(Cl)cnc2[nH]1,"binding, competition with immobilised ligand",1 µM,remaining binding,100%
Cn1cc(-c2cccc(N3CCc4c(sc5c4CC(C)(C)C5)C3=O)c2CO)cc(Nc2ccncn2)c1=O,"enzyme activity, inhibitor",1 µM,inhibition,4%
